ChEMBL document CHEMBL3804779, “Novel free fatty acid receptor 1 (GPR40) agonists based on 1,3,4-thiadiazole-2-carboxamide scaffold” (Bioorg Med Chem, 2016)

Legend:
[1] = target: Free fatty acid receptor 1 (Homo sapiens, UniProt O14842); test: Agonist activity at human GPR40 expressed in CHO cells by calcium influx assay; format: functional, cell-based
Procedure, shortened: (§1)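 CHO cells stably expressing the receptor (GPR40, GPR41, GPR43 or GPR120) plated 24 h before assay and loaded with calcium dye for 1 h. Calcium flux read on FLIPR Tetra. Agonist response taken as maximum fluorescence change over baseline. Concentration-response curves fitted for EC50. GW9508 run as positive control.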

[2] = Protein binding in mouse plasma at 1 uM after 5 hrs by HPLC-MS/MS analysis; format: ADME, cell-free; settings: read-out: PPB (converted)
Procedure, shortened: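 Equilibrium dialysis (MWCO 12-14 kDa) of mouse plasma spiked at 1 uM (1% solvent final) against PBS pH 7.4, 37 °C, orbital shaking, 5 h, in quadruplicate. Chamber samples matrix-matched, precipitated with acetonitrile and analysed by HPLC-MS/MS. % bound = (1 − buffer/plasma peak area) × 100. Recovery checked against an undialyzed standard. Verapamil used as reference.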

[3] = Half life in mouse plasma at 1 uM by LC-MS/MS analysis; format: ADME
Procedure, shortened: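 Compound at 1 uM (1% DMSO final) incubated in mouse plasma at 37 °C with shaking. Five time points sampled over 120 min, each quenched with acetonitrile and centrifuged. Supernatant analysed by LC-MS/MS for percentage remaining and T1/2. Verapamil and propantheline used as references.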

[4] = Intrinsic clearance in BALB/c mouse liver microsomes at 2 uM after 40 mins by HPLC analysis; format: ADME; settings: read-out: CLH
Procedure, shortened: (§2)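 BALB/c male mouse liver microsomes (pooled, perfused livers) at 0.42 mg protein/ml in 100 mM phosphate buffer pH 7.4 with MgCl2 and an NADPH-regenerating system. Compound at 2 uM (1.6% solvent final) incubated at 37 °C in duplicate. Five time points over 40 min, quenched with acetonitrile and read by HPLC-MS/MS. Controls lacked NADPH. kel from ln(AUC) vs time regression; T1/2 = 0.693/kel; CLint scaled per mg microsomal protein.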

[5] = Metabolic stability in BALB/c mouse liver microsomes at 2 uM after 40 mins by HPLC analysis; format: ADME; procedure, shortened: as §2
[6] = target: CYP3A4 (Homo sapiens, UniProt P08684); test: Inhibition of CYP3A4 (unknown origin) at 20 uM by P450-glo assay; format: ADME
[7] = target: CYP2D6 (Homo sapiens, UniProt P10635); test: Inhibition of CYP2D6 (unknown origin) at 20 uM by P450-glo assay; format: ADME
Procedure, shortened: (§3)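 P450-Glo luminescent assay run per manufacturer's protocol. Each CYP isoform incubated with its luminogenic substrate and test compound at 20 uM (0.25% DMSO final), in quadruplicate. Control membranes without CYP served as baseline.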

[8] = target: CYP2C19 (Homo sapiens, UniProt P33261); test: Inhibition of CYP2C19 (unknown origin) at 20 uM by P450-glo assay; format: ADME; procedure, shortened: as §3
[9] = target: T1, Free fatty acid receptor 2 (Homo sapiens, UniProt O15552); test: Agonist activity at human GPR43 (unknown origin) expressed in CHO cells by calcium influx assay; format: functional, cell-based; procedure, shortened: as §1
T1 sequence (O15552 whole entry): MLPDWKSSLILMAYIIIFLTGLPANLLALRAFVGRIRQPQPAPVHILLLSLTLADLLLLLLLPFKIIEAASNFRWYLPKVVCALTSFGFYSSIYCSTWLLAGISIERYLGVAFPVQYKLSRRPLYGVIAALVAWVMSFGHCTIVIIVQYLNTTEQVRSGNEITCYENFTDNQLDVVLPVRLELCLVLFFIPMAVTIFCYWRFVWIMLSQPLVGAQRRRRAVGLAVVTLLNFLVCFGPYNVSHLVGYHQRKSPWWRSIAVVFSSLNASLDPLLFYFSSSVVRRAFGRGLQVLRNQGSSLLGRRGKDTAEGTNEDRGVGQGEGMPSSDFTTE

[10] = Distribution coefficient, log D of the compound at pH 7.4 by LC-MS/MS analysis; format: physicochemical; settings: octanol/water
Procedure, shortened: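 Shake-flask partitioning between n-octanol and PBS, run in duplicate. Compound added from 10 mM DMSO stock to pre-equilibrated phases, shaken 1 h and separated by centrifugation. Each phase diluted and quantified by LC-MS/MS. D calculated from peak areas corrected for dilution (100·So/Sp). Reference compound included.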

[11] = target: T2, Free fatty acid receptor 4 (Homo sapiens, UniProt Q5NUL3); test: Agonist activity at human GPR120 (unknown origin) expressed in CHO cells by calcium influx assay; format: functional, cell-based; procedure, shortened: as §1
T2 sequence (Q5NUL3 whole entry): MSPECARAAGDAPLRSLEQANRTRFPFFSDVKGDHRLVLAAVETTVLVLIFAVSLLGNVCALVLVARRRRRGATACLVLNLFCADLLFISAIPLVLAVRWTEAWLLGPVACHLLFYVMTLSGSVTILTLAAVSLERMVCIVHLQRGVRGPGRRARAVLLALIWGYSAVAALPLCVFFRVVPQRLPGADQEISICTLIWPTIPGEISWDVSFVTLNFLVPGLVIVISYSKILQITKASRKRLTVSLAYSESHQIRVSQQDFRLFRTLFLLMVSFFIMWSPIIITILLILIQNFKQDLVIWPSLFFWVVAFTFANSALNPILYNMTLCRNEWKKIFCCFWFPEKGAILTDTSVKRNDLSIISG

[12] = target: T3, hERG (KCNH2) (Homo sapiens, UniProt Q12809); test: Inhibition of human ERG expressed in cell membranes at 5 uM after 4 hrs by fluorescence polarization assay; settings: cell membranes that express human ERG
Procedure, shortened: (§4)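 Predictor hERG fluorescence polarization kit used per manufacturer's protocol. hERG-containing cell membranes incubated with fluorescent tracer and test compound at 1, 5 or 20 uM for 4 h.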

[13] = target: CYP2C9 (Homo sapiens, UniProt P11712); test: Inhibition of CYP2C9 (unknown origin) at 20 uM by P450-glo assay; format: ADME; procedure, shortened: as §3
[14] = target: T3, hERG (KCNH2); test: Inhibition of human ERG expressed in cell membranes at 1 uM after 4 hrs by fluorescence polarization assay; settings: cell membranes that express human ERG; procedure, shortened: as §4
[15] = target: T3, hERG (KCNH2); test: Inhibition of human ERG expressed in cell membranes at 20 uM after 4 hrs by fluorescence polarization assay; settings: cell membranes that express human ERG; procedure, shortened: as §4
[16] = target: T4, CYP1A2 (Homo sapiens, UniProt P05177); test: Inhibition of CYP1A2 (unknown origin) at 20 uM by P450-glo assay; format: ADME; procedure, shortened: as §3
T4 sequence (P05177 whole entry): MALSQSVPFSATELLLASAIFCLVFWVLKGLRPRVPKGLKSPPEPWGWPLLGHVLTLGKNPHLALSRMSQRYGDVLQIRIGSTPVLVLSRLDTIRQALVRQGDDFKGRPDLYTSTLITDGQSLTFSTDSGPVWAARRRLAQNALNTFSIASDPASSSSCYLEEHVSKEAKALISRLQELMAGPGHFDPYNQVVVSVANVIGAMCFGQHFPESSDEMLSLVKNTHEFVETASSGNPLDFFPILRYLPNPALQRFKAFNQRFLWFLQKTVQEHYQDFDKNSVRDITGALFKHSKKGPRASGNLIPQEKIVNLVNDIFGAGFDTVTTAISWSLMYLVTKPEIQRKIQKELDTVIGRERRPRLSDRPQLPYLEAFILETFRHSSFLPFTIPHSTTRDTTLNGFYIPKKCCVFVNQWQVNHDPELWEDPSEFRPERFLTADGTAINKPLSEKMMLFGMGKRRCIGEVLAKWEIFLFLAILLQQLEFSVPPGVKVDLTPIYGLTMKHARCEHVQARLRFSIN

[17] = target: T5, Free fatty acid receptor 3 (Homo sapiens, UniProt O14843); test: Agonist activity at human GPR41 (unknown origin) expressed in CHO cells by calcium influx assay; format: functional, cell-based; procedure, shortened: as §1
T5 sequence (O14843 whole entry): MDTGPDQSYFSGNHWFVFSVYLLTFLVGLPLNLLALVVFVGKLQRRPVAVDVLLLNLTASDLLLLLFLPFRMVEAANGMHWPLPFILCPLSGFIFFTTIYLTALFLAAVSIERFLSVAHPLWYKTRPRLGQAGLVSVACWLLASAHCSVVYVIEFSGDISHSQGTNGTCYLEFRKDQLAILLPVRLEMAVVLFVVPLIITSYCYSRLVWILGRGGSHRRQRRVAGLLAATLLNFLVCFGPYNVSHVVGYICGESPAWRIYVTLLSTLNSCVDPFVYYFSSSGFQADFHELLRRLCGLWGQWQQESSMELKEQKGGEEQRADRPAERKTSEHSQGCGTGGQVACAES

Sequence of Free fatty acid receptor 1 (O14842 whole entry): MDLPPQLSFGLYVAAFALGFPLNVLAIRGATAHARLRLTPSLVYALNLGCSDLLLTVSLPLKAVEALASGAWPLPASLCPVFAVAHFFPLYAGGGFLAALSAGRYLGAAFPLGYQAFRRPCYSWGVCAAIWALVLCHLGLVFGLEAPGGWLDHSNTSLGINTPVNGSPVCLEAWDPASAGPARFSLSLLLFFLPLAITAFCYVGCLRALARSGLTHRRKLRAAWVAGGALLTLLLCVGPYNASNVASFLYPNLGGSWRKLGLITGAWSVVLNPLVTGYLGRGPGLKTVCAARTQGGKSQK
Sequence of CYP3A4 (P08684 whole entry): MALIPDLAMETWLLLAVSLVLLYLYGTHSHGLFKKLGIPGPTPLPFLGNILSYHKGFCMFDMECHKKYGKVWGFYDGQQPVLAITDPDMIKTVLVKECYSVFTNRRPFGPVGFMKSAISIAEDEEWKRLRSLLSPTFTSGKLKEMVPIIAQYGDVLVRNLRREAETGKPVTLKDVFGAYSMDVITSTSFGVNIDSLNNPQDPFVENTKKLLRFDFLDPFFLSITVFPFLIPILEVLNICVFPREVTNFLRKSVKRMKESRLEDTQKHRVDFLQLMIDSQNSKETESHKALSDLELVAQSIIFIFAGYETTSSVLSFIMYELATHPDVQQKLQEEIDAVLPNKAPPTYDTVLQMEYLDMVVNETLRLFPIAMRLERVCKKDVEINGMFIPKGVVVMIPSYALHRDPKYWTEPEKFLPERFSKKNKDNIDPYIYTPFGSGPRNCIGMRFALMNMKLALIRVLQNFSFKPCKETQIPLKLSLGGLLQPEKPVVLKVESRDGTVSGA
Sequence of CYP2D6 (P10635 whole entry, canonical isoform): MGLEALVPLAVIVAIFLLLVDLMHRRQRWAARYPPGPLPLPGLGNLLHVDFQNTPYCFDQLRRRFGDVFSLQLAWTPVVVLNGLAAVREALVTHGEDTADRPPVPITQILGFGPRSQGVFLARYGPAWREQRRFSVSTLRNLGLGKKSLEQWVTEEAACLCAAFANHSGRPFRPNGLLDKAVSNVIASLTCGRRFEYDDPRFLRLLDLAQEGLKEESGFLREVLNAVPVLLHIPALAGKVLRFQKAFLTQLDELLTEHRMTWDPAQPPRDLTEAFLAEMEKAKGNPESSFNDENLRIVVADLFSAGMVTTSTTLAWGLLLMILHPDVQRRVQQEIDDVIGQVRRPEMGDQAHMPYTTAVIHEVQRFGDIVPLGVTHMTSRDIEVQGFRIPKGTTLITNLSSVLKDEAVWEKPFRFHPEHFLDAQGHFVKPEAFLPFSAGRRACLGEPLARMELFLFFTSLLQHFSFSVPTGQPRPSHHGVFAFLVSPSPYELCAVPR
Sequence of CYP2C19 (P33261 whole entry): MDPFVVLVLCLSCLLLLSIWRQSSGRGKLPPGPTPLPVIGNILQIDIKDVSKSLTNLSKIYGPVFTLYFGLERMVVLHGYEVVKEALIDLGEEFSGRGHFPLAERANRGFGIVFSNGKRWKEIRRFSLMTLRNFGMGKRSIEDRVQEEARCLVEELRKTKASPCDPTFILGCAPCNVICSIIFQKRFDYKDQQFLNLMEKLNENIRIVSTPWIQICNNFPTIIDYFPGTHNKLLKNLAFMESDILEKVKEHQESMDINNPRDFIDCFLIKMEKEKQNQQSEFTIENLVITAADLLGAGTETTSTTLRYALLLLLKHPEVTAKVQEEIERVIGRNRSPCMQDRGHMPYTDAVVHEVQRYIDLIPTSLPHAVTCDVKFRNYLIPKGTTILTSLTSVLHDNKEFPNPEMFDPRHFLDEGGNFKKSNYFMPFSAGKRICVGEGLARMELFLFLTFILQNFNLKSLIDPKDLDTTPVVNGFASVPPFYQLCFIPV
Sequence of CYP2C9 (P11712 whole entry): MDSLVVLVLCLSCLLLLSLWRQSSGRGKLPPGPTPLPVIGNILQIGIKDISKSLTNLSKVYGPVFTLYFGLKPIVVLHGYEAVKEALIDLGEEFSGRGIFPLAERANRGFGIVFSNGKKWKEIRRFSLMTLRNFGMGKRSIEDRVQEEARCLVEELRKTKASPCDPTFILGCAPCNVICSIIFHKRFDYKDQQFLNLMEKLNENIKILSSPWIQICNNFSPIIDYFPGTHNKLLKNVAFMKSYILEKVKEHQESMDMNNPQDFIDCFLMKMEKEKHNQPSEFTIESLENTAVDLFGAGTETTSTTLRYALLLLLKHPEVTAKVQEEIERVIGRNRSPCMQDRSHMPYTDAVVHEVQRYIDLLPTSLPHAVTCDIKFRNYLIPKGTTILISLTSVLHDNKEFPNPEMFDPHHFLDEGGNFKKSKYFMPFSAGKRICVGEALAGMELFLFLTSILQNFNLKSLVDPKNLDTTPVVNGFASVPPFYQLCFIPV
T3 sequence (Q12809 whole entry): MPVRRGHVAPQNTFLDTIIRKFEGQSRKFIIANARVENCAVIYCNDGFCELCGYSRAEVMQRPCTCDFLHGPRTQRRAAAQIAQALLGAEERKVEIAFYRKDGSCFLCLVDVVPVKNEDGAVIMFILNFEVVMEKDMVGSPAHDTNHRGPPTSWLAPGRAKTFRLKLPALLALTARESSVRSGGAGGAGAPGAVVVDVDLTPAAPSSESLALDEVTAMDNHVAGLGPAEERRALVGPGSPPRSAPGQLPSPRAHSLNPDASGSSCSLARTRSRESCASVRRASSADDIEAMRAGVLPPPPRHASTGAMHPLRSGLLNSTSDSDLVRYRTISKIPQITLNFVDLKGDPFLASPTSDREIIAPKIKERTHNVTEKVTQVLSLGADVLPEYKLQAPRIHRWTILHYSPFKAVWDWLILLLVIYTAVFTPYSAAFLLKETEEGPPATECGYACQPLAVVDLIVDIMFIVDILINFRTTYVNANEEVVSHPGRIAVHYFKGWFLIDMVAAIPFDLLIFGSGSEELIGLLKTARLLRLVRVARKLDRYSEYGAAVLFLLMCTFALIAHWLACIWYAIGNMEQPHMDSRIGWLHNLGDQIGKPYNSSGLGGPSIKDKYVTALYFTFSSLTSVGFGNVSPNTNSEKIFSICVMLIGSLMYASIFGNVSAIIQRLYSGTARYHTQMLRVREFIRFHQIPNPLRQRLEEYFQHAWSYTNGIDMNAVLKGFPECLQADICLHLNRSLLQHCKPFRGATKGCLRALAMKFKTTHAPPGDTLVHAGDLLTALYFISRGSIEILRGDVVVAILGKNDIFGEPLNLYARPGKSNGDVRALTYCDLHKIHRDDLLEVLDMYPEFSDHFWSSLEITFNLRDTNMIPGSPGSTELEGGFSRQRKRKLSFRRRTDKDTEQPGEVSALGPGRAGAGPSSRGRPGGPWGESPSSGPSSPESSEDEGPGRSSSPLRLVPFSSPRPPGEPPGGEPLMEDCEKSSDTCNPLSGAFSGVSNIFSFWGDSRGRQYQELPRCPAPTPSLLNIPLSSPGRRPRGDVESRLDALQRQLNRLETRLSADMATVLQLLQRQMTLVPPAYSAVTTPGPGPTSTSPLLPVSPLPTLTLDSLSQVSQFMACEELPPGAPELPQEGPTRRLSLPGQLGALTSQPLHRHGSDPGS

Compound `O=C(O)CCc1nnc(C(=O)Nc2ccc(OCc3ccccc3)cc2)s1` has an EC50 [1] of 17900 nM.

`O=C(O)CCc1ccc(OCc2nnc(C(=O)Nc3ccc(F)cc3)s2)cc1` gave an EC50 [1] of 6640 nM.

For `COc1ccc(NC(=O)c2nnc(COc3ccc(CCC(=O)O)cc3)s2)cc1`, the EC50 [1] was > 10000 nM.

In the case of `Cc1ccc(NC(=O)c2nnc(COc3ccc(CCC(=O)O)cc3)s2)cc1`, the EC50 [1] is reported as 4300 nM.

Work on `O=C(O)CCc1nnc(C(=O)Nc2cccc(-c3ccco3)c2)s1` yielded an EC50 [1] of 1640 nM.

With `Cc1cccc(-c2cccc(NC(=O)c3nnc(CCC(=O)O)s3)c2)c1` the fraction unbound at 5 h, 1 µM [2] was 0.076, the half-life at 1 µM [3] was > 240 min and the microsomal CLint at 2 µM [4] was 21.6 µL/min/mg. The EC50 [1] was 760 nM, the half-life at 2 µM [5] was 77.5 min and the inhibition at 20 µM [6] was 12.3%. For the same compound, the inhibition at 20 µM [7] was 1.8%, the inhibition at 20 µM [8] was 37.2% and the EC50 [9] was > 10 µM. For the same compound, the logD [10] was 1.28, the EC50 [11] was > 10 µM and the inhibition at 4 h, 5 µM [12] was 2%. For the same compound, the inhibition at 20 µM [13] was 9.8%, the inhibition at 4 h, 1 µM [14] was 8% and the inhibition at 4 h, 20 µM [15] was 22%. The inhibition at 20 µM [16] was 94.3% and the EC50 [17] was > 10 µM.

In the case of `O=C(O)CCc1ccc(OCc2nnc(C(=O)Nc3cccc(Cl)c3)s2)cc1`, the fraction unbound at 5 h, 1 µM [2] is reported as 0.072, the half-life at 1 µM [3] is reported as 116 min and the microsomal CLint at 2 µM [4] is reported as 126 µL/min/mg. For the same compound, the EC50 [1] was 10600 nM, the half-life at 2 µM [5] was 13.2 min and the inhibition at 20 µM [6] was 55.2%. The inhibition at 20 µM [7] was 22.7%, the inhibition at 20 µM [8] was 77.7% and the logD [10] was 1.46. It also gave an inhibition at 4 h, 5 µM [12] of -3%, an inhibition at 20 µM [13] of 85% and an inhibition at 4 h, 1 µM [14] of 1%. The inhibition at 4 h, 20 µM [15] was 36% and the inhibition at 20 µM [16] was 41.9%.

Compound `O=C(O)CCc1nnc(C(=O)Nc2cccc(-c3cccc(Cl)c3)c2)s1` has an EC50 [1] of 1690 nM.

Work on `Cc1ccccc1NC(=O)c1nnc(COc2ccc(CCC(=O)O)cc2)s1` yielded an EC50 [1] of 1520 nM.

`COc1cccc(NC(=O)c2nnc(COc3ccc(CCC(=O)O)cc3)s2)c1` gave an EC50 [1] of 4680 nM.

For `O=C(O)CCc1nnc(C(=O)Nc2cccc(-c3ccc(F)cc3)c2)s1`, the fraction unbound at 5 h, 1 µM [2] was 0.059, the half-life at 1 µM [3] was > 240 min and the microsomal CLint at 2 µM [4] was 8 µL/min/mg. It also gave an EC50 [1] of 1280 nM, a half-life at 2 µM [5] of 209 min and an inhibition at 20 µM [6] of -5.1%. The inhibition at 20 µM [7] was 11.8%, the inhibition at 20 µM [8] was 25.2% and the EC50 [9] was > 10 µM. The logD [10] was 0.96, the EC50 [11] was > 10 µM and the inhibition at 4 h, 5 µM [12] was -1%. The inhibition at 20 µM [13] was -1.9%, the inhibition at 4 h, 1 µM [14] was -6% and the inhibition at 4 h, 20 µM [15] was -1%. For the same compound, the inhibition at 20 µM [16] was 47.2% and the EC50 [17] was > 10 µM.

For `O=C(O)CCc1ccc(OCc2nnc(C(=O)Nc3ccccc3F)s2)cc1`, the half-life at 1 µM [3] was 20.4 min, the microsomal CLint at 2 µM [4] was 241 µL/min/mg and the EC50 [1] was 580 nM. It also gave a half-life at 2 µM [5] of 6.9 min, an inhibition at 20 µM [6] of -28.7% and an inhibition at 20 µM [7] of 6.6%. The inhibition at 20 µM [8] was -3.3%, the EC50 [9] was > 10 µM and the logD [10] was 0.95. The EC50 [11] was > 10 µM, the inhibition at 4 h, 5 µM [12] was -7% and the inhibition at 20 µM [13] was 12.8%. It also gave an inhibition at 4 h, 1 µM [14] of 9%, an inhibition at 4 h, 20 µM [15] of 4% and an inhibition at 20 µM [16] of 18.8%. For the same compound, the EC50 [17] was > 10 µM.

`O=C(O)CCc1ccc(OCc2nnc(C(=O)Nc3cccc(F)c3)s2)cc1` gave an EC50 [1] of 1190 nM.

In the case of `O=C(O)CCc1ccc(OCc2nnc(C(=O)Nc3ccc(F)c(F)c3)s2)cc1`, the EC50 [1] is reported as 580 nM, the EC50 [9] is reported as > 10 µM and the EC50 [11] is reported as > 10 µM. For the same compound, the EC50 [17] was > 10 µM.

Work on `O=C(O)CCc1ccc(OCc2nnc(C(=O)Nc3ccc(Cl)cc3)s2)cc1` yielded an EC50 [1] of 3690 nM.

`Cc1cccc(NC(=O)c2nnc(COc3ccc(CCC(=O)O)cc3)s2)c1` showed an EC50 [1] of 1770 nM.

For `O=C(O)CCc1ccc(OCc2nnc(C(=O)Nc3ccccc3)s2)cc1`, the EC50 [1] was 1060 nM.
